From ChEMBL document CHEMBL3616473, “Identification and in silico prediction of metabolites of the model compound, tebufenozide by human CYP3A4 and CYP2C19” (Bioorg Med Chem, 2015)

Tests used:
[1] = target: Cytochrome P450 3A4 (Homo sapiens, UniProt P08684); assay: Drug level in yeast cells expressing human CYP3A4 assessed as human CYP3A4-mediated compound formation by pre-incubated with 200 uM tebufenozide for 2 mins at 37 degC before NADPH addition by LC/MS method; type: ADME, cell-based; conditions: recombinant enzyme
Chain of Cytochrome P450 3A4 (P08684 whole entry): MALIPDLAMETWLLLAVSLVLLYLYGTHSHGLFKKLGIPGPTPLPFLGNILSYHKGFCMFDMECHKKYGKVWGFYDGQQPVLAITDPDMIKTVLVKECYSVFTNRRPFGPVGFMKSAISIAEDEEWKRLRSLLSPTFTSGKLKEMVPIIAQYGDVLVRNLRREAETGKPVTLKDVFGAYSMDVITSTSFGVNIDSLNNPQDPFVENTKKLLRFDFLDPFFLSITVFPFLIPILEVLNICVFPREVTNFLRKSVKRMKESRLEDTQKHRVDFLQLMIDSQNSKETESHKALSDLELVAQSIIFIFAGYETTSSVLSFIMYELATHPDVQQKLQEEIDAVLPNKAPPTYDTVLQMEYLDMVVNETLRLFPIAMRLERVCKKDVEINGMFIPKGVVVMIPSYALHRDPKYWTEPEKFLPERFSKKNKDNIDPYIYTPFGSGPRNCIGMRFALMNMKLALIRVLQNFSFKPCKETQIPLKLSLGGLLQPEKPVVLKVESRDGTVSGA
In short: (§1)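 Microsomes with 67 nM human P450 in 100 mM phosphate buffer, pH 7.4, preincubated 2 min at 37 °C. Reaction started with NADPH (1 mM final) at 37 °C and stopped at various times with two volumes of acetonitrile and shaking. After centrifugation (7,000 G, 10 min), the acetonitrile phase was analysed by HPLC and by LC/MS (ESI positive mode, m/z 100-500).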

[2] = Retention time of the compound by HPLC method; type: physicochemical
[3] = target: Cytochrome P450 2C19 (Homo sapiens, UniProt P33261); assay: Drug level in yeast cells expressing human CYP2C19 assessed as human CYP2C19-mediated compound formation by pre-incubated with 200 uM tebufenozide for 2 mins at 37 degC before NADPH addition by LC/MS method; type: ADME, cell-based; conditions: recombinant enzyme; in short: as §1
Chain of Cytochrome P450 2C19 (P33261 whole entry): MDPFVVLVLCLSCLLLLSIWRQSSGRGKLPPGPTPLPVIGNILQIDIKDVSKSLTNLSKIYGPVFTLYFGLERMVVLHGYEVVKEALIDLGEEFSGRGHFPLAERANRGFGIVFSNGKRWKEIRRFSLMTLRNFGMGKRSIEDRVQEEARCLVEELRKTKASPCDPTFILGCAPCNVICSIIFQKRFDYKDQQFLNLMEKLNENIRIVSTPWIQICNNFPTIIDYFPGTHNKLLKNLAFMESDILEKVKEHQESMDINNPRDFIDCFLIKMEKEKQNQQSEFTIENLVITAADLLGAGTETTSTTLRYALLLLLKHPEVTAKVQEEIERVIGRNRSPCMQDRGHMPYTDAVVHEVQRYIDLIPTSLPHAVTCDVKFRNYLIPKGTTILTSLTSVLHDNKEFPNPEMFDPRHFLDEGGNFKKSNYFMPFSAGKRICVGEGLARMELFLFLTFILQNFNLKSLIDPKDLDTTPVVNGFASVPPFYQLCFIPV

[4] = Selectivity index, ratio of Vmax for human CYP3A4-mediated metabolite-M1 formation to Vmax for human CYP2C19-mediated metabolite-M1 formation; conditions: recombinant enzyme
In short: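 Microsomes with 67 nM human CYP3A4 or CYP2C19 in 100 mM phosphate buffer, pH 7.4, with tebufenozide (1–50, 2% acetonitrile), preincubated 2 min at 37 °C. NADPH (1 mM final) was added, and reactions were stopped with acetonitrile after 5 min (CYP3A4) or 10 min (CYP2C19). M1 was quantified by HPLC, and Km and Vmax were fitted from rate (mol/min/mol P450) against substrate concentration.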

[5] = Selectivity index, ratio of Km for human CYP3A4-mediated metabolite-M1 formation to Km for human CYP2C19-mediated metabolite-M1 formation; conditions: recombinant enzyme

| Drug metabolism [1] | Retention_time [2] [min] | Drug metabolism [3] | SMILES | Ratio [4] | Ratio [5] |
| --- | --- | --- | --- | --- | --- |
| metabolite_detected | 10.5 | – | CCc1ccc(C(=O)NN(C(=O)c2cc(C)cc(CO)c2)C(C)(C)C)cc1 | – | – |
| – | 12 | metabolite_detected | CC(=O)c1ccc(C(=O)NN(C(=O)c2cc(C)cc(C)c2)C(C)(C)C)cc1 | – | – |
| metabolite_detected | 14.5 | – | CCc1ccc(C(=O)NN(C(=O)c2cc(C)cc(C)c2)C(C)(C)CO)cc1 | – | – |
| – | 15 | metabolite_detected | C=Cc1ccc(C(=O)NN(C(=O)c2cc(C)cc(C)c2)C(C)(C)C)cc1 | – | – |
| metabolite_detected | 9.5 | metabolite_detected | Cc1cc(C)cc(C(=O)N(NC(=O)c2ccc(C(C)O)cc2)C(C)(C)C)c1 (racemic) | – | – |
| – | – | – | CCc1ccc(C(=O)NN(C(=O)c2cc(C)cc(C)c2)C(C)(C)C)cc1 [TEBUFENOZIDE] | 6 | 4 |
